The nature of the assay: Inhibition of carbapenems-resistant Pseudomonas aeruginosa MSC15369 metallo-beta-lactamase IMP-1 expressed in Escherichia coli after 20 mins by spectrophotometry. In outline:
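IMP-1 purified from cell extracts by Ni-NTA; 1.0 nM enzyme in 50 mM HEPES pH 7.5 with 100 µM ZnSO4 and 20 µg/ml BSA, preincubated with inhibitor 20 min at room temperature; nitrocefin substrate, initial velocity read at 490 nm; IC50 determined.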

This passage reports IC50 results from ChEMBL document CHEMBL1155308, “Metallo-beta-lactamase inhibitory activity of phthalic acid derivatives” (Bioorg Med Chem Lett, 2009).

Structures are written as SMILES.

By IC50 is commonly meant the concentration that gives 50% inhibition. The low end stands for higher potency, the high end for lower potency. In turn, `O=C(O)c1cccc(-c2ccc(O)cc2)c1C(=O)O` displayed an IC50 of 1.55 µM. As for `CC(C)(C)c1ccc(C(=O)O)c(C(=O)O)c1`, the figure is > 300 µM; as for `O=C(O)c1cccc(-c2ccccc2)c1C(=O)O`, 0.968 µM. Turning to `O=C(O)c1ccccc1C(=O)O` [PHTHALIC ACID], the IC50 is > 100 µM. Under `O=C(O)c1ccc(-c2cccc(C(=O)O)c2C(=O)O)cc1` stands 2.25 µM. `O=C(O)c1cccc(-c2cccc(O)c2)c1C(=O)O` showed an IC50 of 1.75 µM. `O=C(O)c1cccc(-c2ccccc2O)c1C(=O)O` gave a concentration for half-maximal inhibition (IC50) of 2.44 µM. On to `O=C(O)c1ccc(-c2ccccc2)cc1C(=O)O`, for which the IC50 was > 300 µM.

With `O=C(O)c1cccc(CCCO)c1C(=O)O`, 13.2 µM corresponded to half-maximal inhibition (IC50).

`Cc1cccc(C(=O)O)c1C(=O)O`: the 50% inhibitory concentration (IC50) came to 160 µM. As for `CCCCc1ccc(C(=O)O)c(C(=O)O)c1C`, the figure is 16 µM. Under `O=C(O)c1ccccc1-c1cccc(C(=O)O)c1C(=O)O` stands 207 µM; under `Cc1ccc(C(=O)O)c(C(=O)O)c1`, > 300 µM; under `O=C(O)c1cccc(-c2cccc(C(=O)O)c2C(=O)O)c1`, 17.9 µM.

Turning to `CCCCc1ccc(C(=O)O)c(C(=O)O)c1`, the IC50 came to 243 µM.
